Series [1] deals with T1, UDP-glucuronosyltransferase 2B4 (Homo sapiens, UniProt P06133).
T1 sequence (P06133 whole entry): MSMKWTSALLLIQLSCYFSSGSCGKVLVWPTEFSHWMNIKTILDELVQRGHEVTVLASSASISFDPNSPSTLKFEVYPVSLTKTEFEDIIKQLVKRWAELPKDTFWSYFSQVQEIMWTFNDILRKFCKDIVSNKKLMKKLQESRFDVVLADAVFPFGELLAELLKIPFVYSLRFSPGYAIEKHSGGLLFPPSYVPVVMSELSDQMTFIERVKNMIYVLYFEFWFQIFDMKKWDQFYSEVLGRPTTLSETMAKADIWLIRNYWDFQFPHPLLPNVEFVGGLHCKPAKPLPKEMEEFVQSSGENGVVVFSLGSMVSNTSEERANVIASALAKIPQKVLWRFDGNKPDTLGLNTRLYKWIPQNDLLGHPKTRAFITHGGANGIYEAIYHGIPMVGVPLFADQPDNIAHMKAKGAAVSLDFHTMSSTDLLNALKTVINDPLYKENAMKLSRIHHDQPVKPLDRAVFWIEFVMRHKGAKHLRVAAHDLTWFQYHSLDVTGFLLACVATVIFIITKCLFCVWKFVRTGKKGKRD
Nature of the series: Activity of human UGT2B4 expressed in microsomes isolated from baculovirus infected insect cell assessed as enzyme-mediated (2S,3S,4S,5R,6R)-6-((1-carboxy-2-(4-((6-methoxy-1-methyl-1H-benzo[d]imidazol-2-yl)methoxy)phenyl)ethylthio)carbonylamino)-3,4,5-trihydroxytetrahydro-2H-pyran-2-carboxylic acid formation at 20 uM after 4 hrs by radio-HPLC/LC-MS/MS analysis in presence of UDPGA. It counts as ADME.

For series [2], the target named is T1, UDP-glucuronosyltransferase 2B4. Description: Activity of human UGT2B4 expressed in microsomes isolated from baculovirus infected insect cell assessed as enzyme-mediated 2-mercapto-3-(4-((6-methoxy-1-methyl-1H-benzo[d]imidazol-2-yl)methoxy)phenyl)propanoic acid formation at 20 uM after 4 hrs by radio-HPLC/LC-MS/MS analysis in presence of UDPGA. It counts as ADME.

Series [3] can be described thus: Drug metabolism in rat hepatocytes assessed as formation of 2-mercapto-3-(4-((6-methoxy-1-methyl-1H-benzo[d]imidazol-2-yl)methoxy)phenyl)propanamide at 30 uM after 3 hrs by radio-HPLC/LC-MS/MS analysis in presence of NADPH-generating system and NADPH-generating system/SAM. It counts as ADME, cell-based, Hepatocyte.
The target of series [4] is T2, Cytochrome P450 1A2 (Homo sapiens, UniProt P05177).
T2 sequence (P05177 whole entry): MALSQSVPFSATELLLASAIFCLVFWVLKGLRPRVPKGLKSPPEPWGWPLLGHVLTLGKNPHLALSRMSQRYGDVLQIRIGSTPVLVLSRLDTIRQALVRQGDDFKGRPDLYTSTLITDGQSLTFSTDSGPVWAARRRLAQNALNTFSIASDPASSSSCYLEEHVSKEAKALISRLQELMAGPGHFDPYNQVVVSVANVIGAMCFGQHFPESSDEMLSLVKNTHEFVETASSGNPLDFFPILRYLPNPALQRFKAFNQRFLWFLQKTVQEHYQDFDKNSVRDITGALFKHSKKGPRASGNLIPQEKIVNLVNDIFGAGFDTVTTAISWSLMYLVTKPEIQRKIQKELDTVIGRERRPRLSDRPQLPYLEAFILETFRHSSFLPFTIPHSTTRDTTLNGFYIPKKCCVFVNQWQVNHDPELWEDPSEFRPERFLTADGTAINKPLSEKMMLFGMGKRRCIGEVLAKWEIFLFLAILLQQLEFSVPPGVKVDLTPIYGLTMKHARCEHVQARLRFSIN
Description: Activity of human CYP1A2 expressed in microsomes isolated from baculovirus infected insect cell assessed as enzyme-mediated 3-(4-((6-methoxy-1-methyl-1H-benzo[d]imidazol-2-yl)methoxy)phenyl)-2-(methylsulfinyl)propanamide formation at 20 uM after 2 hrs by radio-HPLC/LC-MS/MS analysis in presence of NADPH-generating system/SAM. The format is ADME.

In series [5] the target is Cytochrome P450 2D6 (Homo sapiens, UniProt P10635). Nature of the series: Activity of human CYP2D6 expressed in microsomes isolated from baculovirus infected insect cell assessed as enzyme-mediated 3-(4-((6-methoxy-1-methyl-1H-benzo[d]imidazol-2-yl)methoxy)phenyl)-2-(methylsulfonyl)propanamide formation at 20 uM after 2 hrs by radio-HPLC/LC-MS/MS analysis in presence of NADPH-generating system/SAM. It counts as ADME.

Series [6] has as its target T2, Cytochrome P450 1A2. Nature of the series: Activity of human CYP1A2 expressed in microsomes isolated from baculovirus infected insect cell assessed as enzyme-mediated 2-mercapto-3-(4-((6-methoxy-1-methyl-1H-benzo[d]imidazol-2-yl)methoxy)phenyl)propanoic acid formation at 20 uM after 2 hrs by radio-HPLC/LC-MS/MS analysis in presence of NADPH-generating system. It counts as ADME. The essentials:
(§1)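 Baculovirus/insect-cell microsomes expressing single human CYPs, 1 mg/ml protein, with 50 mM potassium phosphate (pH 7.4) or 100 mM Tris-HCl (pH 7.5). NADPH-generating system: 2 mM NADP⁺, 20 mM glucose 6-phosphate, 2 units/ml G6PDH, 10 mM MgCl₂. [¹⁴C]rivoglitazone at 20 μM, 2 h at 37°C with shaking. Control used insect-cell control supersomes. Stopped with acetonitrile; supernatant concentrated under nitrogen; metabolites analysed by radio-HPLC, LC-MS and LC-MS/MS.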

In series [7] the target is Cytochrome P450 2C9 (Homo sapiens, UniProt P11712). Nature of the series: Activity of human CYP2C9 expressed in microsomes isolated from baculovirus infected insect cell assessed as enzyme-mediated 2-mercapto-3-(4-((6-methoxy-1-methyl-1H-benzo[d]imidazol-2-yl)methoxy)phenyl)propanoic acid formation at 20 uM after 2 hrs by radio-HPLC/LC-MS/MS analysis in presence of NADPH-generating system. The format is ADME. The essentials: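 Baculovirus-insect-cell microsomes expressing the human CYP (1 mg/ml protein) were incubated with [14C]rivoglitazone (20 μM) in 50 mM potassium phosphate (pH 7.4) or 100 mM Tris-HCl (pH 7.5) with an NADPH-generating system (2 mM NADP+, 20 mM glucose 6-phosphate, 2 units/ml G6PDH, 10 mM MgCl2) for 2 h at 37°C. Insect-cell control supersomes served as the control. Reactions were stopped with acetonitrile, and the concentrated supernatants were analysed by radio-HPLC, LC-MS and LC-MS/MS.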

In series [8] the target is T2, Cytochrome P450 1A2. Nature of the series: Activity of human CYP1A2 expressed in microsomes isolated from baculovirus infected insect cell assessed as enzyme-mediated 5-(4-((6-methoxy-1H-benzo[d]imidazol-2-yl)methoxy)benzyl)thiazolidine-2,4-dione formation at 20 uM after 2 hrs by radio-HPLC/LC-MS/MS analysis in presence of NADPH-generating system and NADPH-generating system/SAM. It counts as ADME. The essentials: as §1

A short description of series [9]: Drug metabolism in monkey hepatocytes assessed as formation of 2-((4-((2,4-dioxothiazolidin-5-yl)methyl)phenoxy)methyl)-1-methyl-1H-benzo[d]imidazol-6-yl hydrogen sulfate at 30 uM after 3 hrs by radio-HPLC/LC-MS/MS analysis. The settings on record: cynomolgus monkey.
Series [10] can be described thus: Drug metabolism in monkey hepatocytes assessed as formation of 3-(4-((6-methoxy-1-methyl-1H-benzo[d]imidazol-2-yl)methoxy)phenyl)-2-(methylthio)propanoic acid at 30 uM after 3 hrs by radio-HPLC/LC-MS/MS analysis in presence of NADPH-generating system/SAM and UDPGA/SAM. Particulars: cynomolgus monkey.

Chain of Cytochrome P450 2C9 (P11712 whole entry): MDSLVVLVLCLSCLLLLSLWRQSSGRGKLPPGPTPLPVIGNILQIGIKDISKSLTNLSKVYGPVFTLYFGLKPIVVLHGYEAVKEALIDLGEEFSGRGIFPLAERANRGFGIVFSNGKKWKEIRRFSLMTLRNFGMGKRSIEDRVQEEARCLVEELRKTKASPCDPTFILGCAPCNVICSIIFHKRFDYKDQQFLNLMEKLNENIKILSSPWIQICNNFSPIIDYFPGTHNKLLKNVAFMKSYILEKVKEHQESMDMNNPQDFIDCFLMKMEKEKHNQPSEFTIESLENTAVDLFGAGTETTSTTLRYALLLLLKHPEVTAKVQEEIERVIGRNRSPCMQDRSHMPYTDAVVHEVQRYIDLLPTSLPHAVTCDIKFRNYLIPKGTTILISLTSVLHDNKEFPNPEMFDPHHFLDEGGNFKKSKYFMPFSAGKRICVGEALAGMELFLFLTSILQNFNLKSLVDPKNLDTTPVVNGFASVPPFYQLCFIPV
Chain of Cytochrome P450 2D6 (P10635 whole entry): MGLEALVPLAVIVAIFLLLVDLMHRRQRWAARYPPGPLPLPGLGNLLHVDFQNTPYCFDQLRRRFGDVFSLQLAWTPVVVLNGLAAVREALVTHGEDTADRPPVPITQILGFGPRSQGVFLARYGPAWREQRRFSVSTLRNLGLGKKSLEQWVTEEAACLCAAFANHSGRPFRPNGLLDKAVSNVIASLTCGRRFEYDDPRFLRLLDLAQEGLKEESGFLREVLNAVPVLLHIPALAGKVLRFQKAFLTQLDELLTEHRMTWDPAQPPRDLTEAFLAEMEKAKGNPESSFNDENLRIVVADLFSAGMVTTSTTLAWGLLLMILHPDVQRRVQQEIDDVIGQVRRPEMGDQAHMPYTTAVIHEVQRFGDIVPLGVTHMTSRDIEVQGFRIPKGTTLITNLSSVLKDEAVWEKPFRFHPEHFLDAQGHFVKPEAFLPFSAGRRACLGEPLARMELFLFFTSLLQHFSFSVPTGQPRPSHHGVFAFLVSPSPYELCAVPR

Turning to `COc1ccc2nc(COc3ccc(C[14CH]4SC(=O)NC4=O)cc3)n(C)c2c1.Cl` (racemic), the Drug metabolism result in [1] is listed as “metabolite_not_detected”; in series [2], “metabolite_not_detected”; in [3], “metabolite_not_detected”; in series [4], “metabolite_not_detected”; in [5], “metabolite_not_detected”; in series [6], “metabolite_detected”. Also, the Drug metabolism result in series [7] was “metabolite_detected”; in series [8], “metabolite_detected”; in [9] it was “metabolite_detected”; in series [10], “metabolite_not_detected”.
